pIC50: −log10 of the molar value. Active and inactive are the calls of the source. No cut-off for these calls is given here.
Legend:
[1] = biological target: T1, Protein farnesyltransferase (Homo sapiens, UniProt P49354+P49356); experiment: Inhibition of [3H]FPP incorporation into biotinylated laminB peptide by farnesyl transferase; type: protein-complex assay
How it was run: (§1)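 Isolated FPT enzyme assay measuring incorporation of [3H]-farnesylpyrophosphate into biotinylated laminB peptide. IC50 is the concentration giving 50% reduction of incorporation. Some entries are given as percent inhibition at a single concentration.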

[2] = biological target: T2, Geranylgeranyl transferase type I (Homo sapiens, UniProt P49354+P53609); experiment: Inhibition of Geranylgeranylprotein transferase-I catalyzed incorporation of [3H]GGPP into biotinYRASNRSCAIL peptide at 10 uM; type: protein-complex assay
NIH3T3 [3] = experiment: T24H-ras-transformed NIH3T3 cell proliferation; type: functional, cell-based, Mus musculus
[4] = biological target: T1, Protein farnesyltransferase; experiment: Inhibition of [3H]FPP incorporation into biotinylated laminB peptide by farnesyl transferase 0.1 uM; type: protein-complex assay; how it was run: as §1
Homo sapiens = species on record: Homo sapiens; experiment: Compound tested for metabolism and expressed as percentage of parent drug remaining after 120 min incubation with human liver microsomes.; type: functional, organism-based
NIH3T3 [5] = experiment: (§2) In vivo inhibition of T24H-ras NIH3T3 tumor growth in mice; type: functional, Mus musculus
How it was run: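 Mice were inoculated with T24 NIH 3T3 cells. Dosing at 25 mg/kg was oral, once daily, starting 2 days after tumour inoculation. Tumour growth was assessed 17 days after administration and is reported as percentage inhibition of tumour weight.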

NIH3T3 [6] = experiment: In vivo inhibition of T24H-ras NIH3T3 tumor growth in mice (Not significant); type: functional, organism-based; settings: Mus musculus
[7] = biological target: T2, Geranylgeranyl transferase type I; experiment: Inhibition of Geranylgeranylprotein transferase-I catalyzed incorporation of [3H]GGPP into biotinYRASNRSCAIL peptide; type: protein-complex assay
NIH3T3 [8] = experiment: as §2; type: functional, Mus musculus; remark: listed apart in the source
[9] = biological target: T1, Protein farnesyltransferase; experiment: Inhibition of [3H]FPP incorporation into biotinylated laminB peptide by farnesyl transferase at 0.1 uM; type: protein-complex assay; how it was run: as §1

Structure (SMILES)	pIC50 (NIH3T3 [3]; nih3t3)	pIC50 [1]	pIC50 (NIH3T3 [3]; Mus musculus, NIH3T3)	further results
Cn1cncc1C(N)(c1ccc(Cl)cc1)c1ccc2c(c1)c(-c1cccc(Cl)c1)cc1nnnn12 (stereo in doubt; 24a)	< 6.30			Inhibition [1]: 36%; Inhibition [2]: 55%
Cn1cncc1C(N)(c1ccc(Cl)cc1)c1ccc2c(c1)c(-c1cccc(Cl)c1)nc1nnnn12 (stereo in doubt; 43b)	6.97	7.66		
Cn1cncc1C(N)(c1ccc(Cl)cc1)c1ccc2c(c1)c(-c1cccc(Cl)c1)cc1nnc(-c3ccccc3)n12 (stereo unspecified)			6.52	inhibition [4]: 60%
Cn1cncc1[C@@](N)(c1ccc(Cl)cc1)c1ccc2c(c1)c(-c1cccc(Cl)c1)cc(=O)n2C [TIPIFARNIB]		9.05		Metabolism (Homo sapiens): 66%; Inhibition (NIH3T3 [5]): 37%
Cn1cncc1C(N)(c1ccc(Cl)cc1)c1ccc2c(c1)c(-c1cccc(Cl)c1)nc1nccn12 (stereo unspecified)		8.30	7.06	
Cn1cncc1C(N)(c1ccc(Cl)cc1)c1ccc2c(c1)c(-c1cccc(Cl)c1)cc1nnnn12 (stereo in doubt; 24b) [listing 1 of 2 here]				inhibition (NIH3T3 [6]): inactive
Cn1cncc1C(N)(c1ccc(Cl)cc1)c1ccc2c(c1)c(-c1cccc(Cl)c1)cc1nnnn12 (stereo in doubt; 24b) [listing 2 of 2 here]	7.70	8.77		pIC50 [7]: 7.09
Cn1cncc1C(N)(c1ccc(Cl)cc1)c1ccc2c(c1)c(-c1cccc(Cl)c1)cc1nccn12 (stereo unspecified)		8.15	7.55	
Cn1cncc1C(N)(c1ccc(Cl)cc1)c1ccc2c(c1)c(-c1cccc(Cl)c1)nc1nnnn12 (stereo in doubt; 43a) [listing 1 of 2 here]	8.00	9.22		pIC50 [7]: < 6.00; Inhibition (NIH3T3 [8]): 66%
Cn1cncc1C(N)(c1ccc(Cl)cc1)c1ccc2c(c1)c(-c1cccc(Cl)c1)nc1nncn12 (stereo unspecified)		8.52	6.73	
Cn1cncc1C(N)(c1ccc(Cl)cc1)c1ccc2c(c1)c(-c1cccc(Cl)c1)cc1cnnn12 (stereo unspecified)				inhibition [4]: 68%
Cn1cncc1C(N)(c1ccc(Cl)cc1)c1ccc2c(c1)c(-c1cccc(Cl)c1)nc1nnnn12 (stereo in doubt; 43)	7.92	8.60		pIC50 [7]: 6.34
Cc1nnc2cc(-c3cccc(Cl)c3)c3cc(C(N)(c4ccc(Cl)cc4)c4cncn4C)ccc3n12 (stereo unspecified)		8.82	7.76	inhibition (NIH3T3 [6]): inactive
Cn1cncc1C(N)(c1ccc(Cl)cc1)c1ccc2c(c1)c(-c1cccc(Cl)c1)cc1nncn12 (stereo unspecified)				inhibition [9]: 65%
Cn1cncc1C(N)(c1ccc(Cl)cc1)c1ccc2c(c1)c(-c1cccc(Cl)c1)cc1nnnn12 (stereo in doubt; 24)	7.26	8.46		pIC50 [7]: 6.75
Cn1cncc1C(N)(c1ccc(Cl)cc1)c1ccc2c(c1)c(-c1cccc(Cl)c1)nc1nnnn12 (stereo in doubt; 43a) [listing 2 of 2 here]				Metabolism (Homo sapiens): 97%

— ChEMBL document CHEMBL1136482, “Substituted azoloquinolines and -quinazolines as new potent farnesyl protein transferase inhibitors” (Bioorg Med Chem Lett, 2003)
